In ChEMBL document CHEMBL1156797, “Synthesis and antiplasmodial activity of new indolone N-oxide derivatives” (J Med Chem, 2010):

System: Plasmodium falciparum
Assay: Resistance index, ratio of IC50 for chloroquine-resistant Plasmodium falciparum FcB1 to IC50 for drug-sensitive Plasmodium falciparum 3D7
Format: functional
Settings: not given; call rule not given here

Compound | Ratio IC50
COc1ccc2c(c1)C(=O)C(c1ccc(N(C)C)cc1)=[N+]2[O-] | 2.9
COc1ccc2c(c1)C(=O)C(c1ccc(C(F)(F)F)cc1)=[N+]2[O-] | 86
COc1ccc(C2=[N+]([O-])c3ccc(OC)cc3C2=O)cc1 | 0.5
O=C1C(c2ccc(Cl)cc2)=[N+]([O-])c2cc3c(cc21)OCO3 | 1.3
COc1ccc(C2=[N+]([O-])c3ccccc3C2=O)cc1 | 1.9
C[C@H]1[C@H](OC(=O)CCC(=O)[O-])O[C@@H]2O[C@@]3(C)CC[C@H]4[C@H](C)CC[C@@H]1[C@@]24OO3.[Na+] [SODIUM ARESUNATE] | 1.5

System: Plasmodium falciparum
Assay: Antimalarial activity against chloroquine-resistant Plasmodium falciparum FcB1 assessed as [3H]hypoxanthine incorporation after 48 hrs by beta-counter
Format: functional, organism-based
Settings: FcB1/Columbia
Method in brief: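 Primary assay (Toulouse) on FcB1 cultured in RPMI with 25 mM HEPES and 10% human serum, O RBCs. Serial dilutions in triplicate, 2% parasitaemia, 2% haematocrit, 48 h at 37 °C, 5% CO2. [3H]-hypoxanthine added at 24 h, freeze-thaw harvest, β-counting. IC50 by linear regression on the linear segment of the semilog inhibition curve. Three independent repeats.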

Compound | IC50 [µM]
O=C1C(c2ccccc2)=[N+]([O-])c2ccccc21 | 0.889
COc1ccc2c(c1)C(=O)C(c1ccc(N(C)C)cc1)=[N+]2[O-] | < 0.003
COc1ccc2c(c1)C(=O)C(c1ccc(C(F)(F)F)cc1)=[N+]2[O-] | 0.043
CCOc1ccc(C2=[N+]([O-])c3cc4c(cc3C2=O)OCO4)cc1 | 0.156
COc1ccc(C2=[N+]([O-])c3ccc(OC)cc3C2=O)cc1 | 0.04
O=C1C(c2ccc(Cl)cc2)=[N+]([O-])c2cc3c(cc21)OCO3 | 0.075
COc1ccc(C2=[N+]([O-])c3ccccc3C2=O)cc1 | 0.195
C[C@H]1[C@H](OC(=O)CCC(=O)[O-])O[C@@H]2O[C@@]3(C)CC[C@H]4[C@H](C)CC[C@@H]1[C@@]24OO3.[Na+] [SODIUM ARESUNATE] | 0.006

System: not listed separately
Assay: Cytotoxicity against human MCF7 cells after 48 hrs by MTT assay
Format: cell-based
Settings: not given

Compound | CC50 at 48 h [µM]
O=C1C(c2ccccc2)=[N+]([O-])c2ccccc21 | 19.5
COc1ccc2c(c1)C(=O)C(c1ccc(N(C)C)cc1)=[N+]2[O-] | 43.9
COc1ccc2c(c1)C(=O)C(c1ccc(C(F)(F)F)cc1)=[N+]2[O-] | 11.7
COc1ccc2cc(C3=[N+]([O-])c4ccccc4C3=O)ccc2c1 | 15.3
CCOc1ccc(C2=[N+]([O-])c3cc4c(cc3C2=O)OCO4)cc1 | 51.9
COc1ccc(C2=[N+]([O-])c3ccc(OC)cc3C2=O)cc1 | > 35.3
O=C1C(c2ccc(Cl)cc2)=[N+]([O-])c2cc3c(cc21)OCO3 | 15.9
COc1ccc(C2=[N+]([O-])c3ccccc3C2=O)cc1 | > 39.5
C[C@H]1[C@H](OC(=O)CCC(=O)[O-])O[C@@H]2O[C@@]3(C)CC[C@H]4[C@H](C)CC[C@@H]1[C@@]24OO3.[Na+] [SODIUM ARESUNATE] | 9.8

System: not listed separately
Assay: Selectivity index, ratio of CC50 for human MCF7 cells to IC50 for chloroquine-resistant Plasmodium falciparum FcB1
Format: functional
Settings: not given
Method in brief: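 XTT 0.5 mg/mL added for 180 min, formazan read at 450 nm, value taken from dose–response curves, two experiments in triplicate. This CC50 is divided by the FcB1 IC50 to give the index.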

Compound | Ratio CC50/IC50
O=C1C(c2ccccc2)=[N+]([O-])c2ccccc21 | 22
COc1ccc2c(c1)C(=O)C(c1ccc(N(C)C)cc1)=[N+]2[O-] | > 14600
COc1ccc2c(c1)C(=O)C(c1ccc(C(F)(F)F)cc1)=[N+]2[O-] | 273
CCOc1ccc(C2=[N+]([O-])c3cc4c(cc3C2=O)OCO4)cc1 | 332
COc1ccc(C2=[N+]([O-])c3ccc(OC)cc3C2=O)cc1 | >882
O=C1C(c2ccc(Cl)cc2)=[N+]([O-])c2cc3c(cc21)OCO3 | 212
COc1ccc(C2=[N+]([O-])c3ccccc3C2=O)cc1 | >202
C[C@H]1[C@H](OC(=O)CCC(=O)[O-])O[C@@H]2O[C@@]3(C)CC[C@H]4[C@H](C)CC[C@@H]1[C@@]24OO3.[Na+] [SODIUM ARESUNATE] | 1633

System: Plasmodium falciparum
Assay: Antimalarial activity against drug-sensitive Plasmodium falciparum 3D7 assessed as [3H]hypoxanthine incorporation by scintillation counting
Format: functional, organism-based
Settings: not given

Compound | IC50 [µM]
COc1ccc2c(c1)C(=O)C(c1ccc(N(C)C)cc1)=[N+]2[O-] | 0.0017
COc1ccc2c(c1)C(=O)C(c1ccc(C(F)(F)F)cc1)=[N+]2[O-] | < 0.0005
COc1ccc(C2=[N+]([O-])c3ccc(OC)cc3C2=O)cc1 | 0.082
O=C1C(c2ccc(Cl)cc2)=[N+]([O-])c2cc3c(cc21)OCO3 | 0.058
COc1ccc(C2=[N+]([O-])c3ccccc3C2=O)cc1 | 0.101
C[C@H]1[C@H](OC(=O)CCC(=O)[O-])O[C@@H]2O[C@@]3(C)CC[C@H]4[C@H](C)CC[C@@H]1[C@@]24OO3.[Na+] [SODIUM ARESUNATE] | 0.004

System: Plasmodium falciparum
Assay: Antimalarial activity against Plasmodium falciparum K1 assessed as [3H]hypoxanthine incorporation by scintillation counting
Format: functional, organism-based
Settings: not given

Compound | IC50 [µM]
COc1ccc2c(c1)C(=O)C(c1ccc(C(F)(F)F)cc1)=[N+]2[O-] | 0.0019
COc1ccc(C2=[N+]([O-])c3ccc(OC)cc3C2=O)cc1 | 0.016
O=C1C(c2ccc(Cl)cc2)=[N+]([O-])c2cc3c(cc21)OCO3 | 0.088
COc1ccc(C2=[N+]([O-])c3ccccc3C2=O)cc1 | 0.124
C[C@H]1[C@H](OC(=O)CCC(=O)[O-])O[C@@H]2O[C@@]3(C)CC[C@H]4[C@H](C)CC[C@@H]1[C@@]24OO3.[Na+] [SODIUM ARESUNATE] | 0.004

System: not listed separately
Assay: Cytotoxicity against human KB cells after 72 hrs by alamar blue assay
Format: cell-based
Settings: not given
Method in brief: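 KB cells were seeded at 4×10^4 cells/mL in RPMI 1640 with 10% heat-inactivated FCS and left 24 h at 37 °C, 5% CO2. A dilution series was added in triplicate for 72 h, then AlamarBlue for 2–4 h. Fluorescence was read at ex 530/em 585 nm, with podophyllotoxin as positive control and values from curve fitting.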

Compound | CC50 at 72 h [µM]
COc1ccc2c(c1)C(=O)C(c1ccc(N(C)C)cc1)=[N+]2[O-] | 338
COc1ccc2c(c1)C(=O)C(c1ccc(C(F)(F)F)cc1)=[N+]2[O-] | 110
COc1ccc2cc(C3=[N+]([O-])c4ccccc4C3=O)ccc2c1 | 233
COc1ccc(C2=[N+]([O-])c3ccc(OC)cc3C2=O)cc1 | 874
O=C1C(c2ccc(Cl)cc2)=[N+]([O-])c2cc3c(cc21)OCO3 | 27
COc1ccc(C2=[N+]([O-])c3ccccc3C2=O)cc1 | 457
C[C@H]1[C@H](OC(=O)CCC(=O)[O-])O[C@@H]2O[C@@]3(C)CC[C@H]4[C@H](C)CC[C@@H]1[C@@]24OO3.[Na+] [SODIUM ARESUNATE] | 36.2

System: not listed separately
Assay: Selectivity index, ratio of CC50 for human KB cells to IC50 for drug-sensitive Plasmodium falciparum 3D7
Format: functional
Settings: not given
Method in brief: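 The 3D7 value came from [3H]hypoxanthine incorporation: synchronized culture at 0.5% parasitaemia, 2.5% hematocrit, Albumax-supplemented medium, 2-fold dilutions from 100 to 0.05 μM in triplicate, label added at 24 h and harvested at 48 h.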

Compound | Ratio CC50/IC50
COc1ccc2c(c1)C(=O)C(c1ccc(N(C)C)cc1)=[N+]2[O-] | 198823
COc1ccc2c(c1)C(=O)C(c1ccc(C(F)(F)F)cc1)=[N+]2[O-] | >220
COc1ccc2cc(C3=[N+]([O-])c4ccccc4C3=O)ccc2c1 | 2589
COc1ccc(C2=[N+]([O-])c3ccc(OC)cc3C2=O)cc1 | 10658
O=C1C(c2ccc(Cl)cc2)=[N+]([O-])c2cc3c(cc21)OCO3 | 450
COc1ccc(C2=[N+]([O-])c3ccccc3C2=O)cc1 | 4525
C[C@H]1[C@H](OC(=O)CCC(=O)[O-])O[C@@H]2O[C@@]3(C)CC[C@H]4[C@H](C)CC[C@@H]1[C@@]24OO3.[Na+] [SODIUM ARESUNATE] | 9045

System: Plasmodium falciparum
Assay: Resistance index, ratio of IC50 for chloroquine-resistant Plasmodium falciparum K1 to IC50 for drug-sensitive Plasmodium falciparum 3D7
Format: functional
Settings: not given

Compound | Ratio IC50
COc1ccc2c(c1)C(=O)C(c1ccc(C(F)(F)F)cc1)=[N+]2[O-] | 3.8
COc1ccc(C2=[N+]([O-])c3ccc(OC)cc3C2=O)cc1 | 0.2
O=C1C(c2ccc(Cl)cc2)=[N+]([O-])c2cc3c(cc21)OCO3 | 1.5
COc1ccc(C2=[N+]([O-])c3ccccc3C2=O)cc1 | 1.2
C[C@H]1[C@H](OC(=O)CCC(=O)[O-])O[C@@H]2O[C@@]3(C)CC[C@H]4[C@H](C)CC[C@@H]1[C@@]24OO3.[Na+] [SODIUM ARESUNATE] | 1

System: Mus musculus
Assay: Toxicity in Swiss mouse at 140 mg/kg, ip
Format: organism-based
Set-up: dose 140 mg/kg, route intraperitoneal
Settings: in vivo

Compound | Activity
O=C1C(c2ccc(Cl)cc2)=[N+]([O-])c2cc3c(cc21)OCO3 | Non-toxic

System: Plasmodium berghei
Assay: Antimalarial activity against Plasmodium berghei ANKA infected Swiss mice (Mus musculus) assessed as reduction in parasitemia at 30 mg/kg, perorally after 3 days measured on day 4
Format: functional
Set-up: scale not given: the % may be the effect or the level left
Settings: route oral
Method in brief: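 Male Swiss outbred CD-1 mice (20 g) were infected iv with 2×10^6 P. berghei ANKA-infected red cells and put in groups of five per dose. Dosing was by oral gavage in suspending vehicle (0.5% Na carboxymethylcellulose, 0.5% benzyl alcohol, 0.4% Tween 80, 0.9% NaCl), starting 3 h postinfection, then once daily on days 1–3. Day-4 Giemsa films; % inhibition against untreated mean parasitaemia.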

Compound | Activity [%]
COc1ccc2c(c1)C(=O)C(c1ccc(N(C)C)cc1)=[N+]2[O-] | 20.9
O=C1C(c2ccc(Cl)cc2)=[N+]([O-])c2cc3c(cc21)OCO3 | 14.5
COc1ccc(C2=[N+]([O-])c3ccccc3C2=O)cc1 | 32.4

System: Plasmodium berghei
Assay: Antimalarial activity against Plasmodium berghei ANKA infected Swiss mice (Mus musculus) assessed as reduction in parasitemia at 30 mg/kg, intraperitoneally after 3 days measured on day 4
Format: functional
Set-up: scale not given: the % may be the effect or the level left
Settings: route intraperitoneal
Method in brief: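 P. berghei ANKA in male Swiss outbred CD-1 mice (20 g), kept specific pathogen-free. Infection was iv with 2×10^6 infected red cells on day 0, then mice were randomized into groups of five per dose. Compound was given ip in 0.05% Tween 80. Parasitaemia was read from Giemsa-stained blood films on day 4 and expressed as % inhibition from group arithmetic mean parasitaemia versus the untreated group.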

Compound | Activity [%]
COc1ccc2c(c1)C(=O)C(c1ccc(N(C)C)cc1)=[N+]2[O-] | 15.3
O=C1C(c2ccc(Cl)cc2)=[N+]([O-])c2cc3c(cc21)OCO3 | 62.1
COc1ccc(C2=[N+]([O-])c3ccccc3C2=O)cc1 | 40.5

System: not listed separately
Assay: Metabolic stability in CD1 mouse liver microsomes assessed as half life
Format: ADME, Microsome
Settings: not given

Compound | half-life [min]
COc1ccc2c(c1)C(=O)C(c1ccc(N(C)C)cc1)=[N+]2[O-] | 6
O=C1C(c2ccc(Cl)cc2)=[N+]([O-])c2cc3c(cc21)OCO3 | < 1
COc1ccc(C2=[N+]([O-])c3ccccc3C2=O)cc1 | 16

System: not listed separately
Assay: Inhibition of beta-hematin formation assessed as biocrystallization by UV-visible assay
Format: functional
Settings: not given

Compound | IC50
O=C1C(c2ccccc2)=[N+]([O-])c2ccccc21 | Not Active
CCOc1ccc(C2=[N+]([O-])c3cc4c(cc3C2=O)OCO4)cc1 | Not Active

System: Plasmodium berghei
Assay: Antimalarial activity against Plasmodium berghei NK65 infected Swiss mice (Mus musculus) assessed as reduction in parasitemia treated intraperitoneally for 3 days measured on day 4
Settings: NK65, ip

Compound | ED50 [mg/kg]
O=C1C(c2ccc(Cl)cc2)=[N+]([O-])c2cc3c(cc21)OCO3 | 16

System: Plasmodium berghei
Assay: Antimalarial activity against Plasmodium berghei NK65 infected Swiss mice (Mus musculus) assessed as reduction in parasitemia at 48 mg/kg, intraperitoneally after 3 days measured on day 4
Set-up: scale not given: the % may be the effect or the level left
Settings: route intraperitoneal

Compound | Activity [%]
O=C1C(c2ccc(Cl)cc2)=[N+]([O-])c2cc3c(cc21)OCO3 | 81
